Data taken from ChEMBL document CHEMBL3108754, “Herbicidin congeners, undecose nucleosides from an organic extract of Streptomyces sp. L-9-10” (J Nat Prod, 2014).
Calls of active or inactive are those of the source. No cut-off for these calls is given here.

How the values were obtained:
NF-kappaB = assay: Selectivity ratio of IC50 for HEK293 cells to IC50 for NF-kappaB activity in HEK293 cells; type: ADME, cell-based; settings: human, read-out: Ratio IC50
Procedure, shortened: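 HEK293 (Panomic) cells stably carrying an NF-κB luciferase reporter, grown in DMEM with 10% FBS, penicillin/streptomycin and 2 mM L-glutamine, seeded at 20×10^3 per well, then left 48 h. Medium renewed, cells given a range of compound concentrations plus TNF-α at 2 ng/mL (0.14 nM) for 6 h. Lysates read by luciferase luminescence. Cytotoxicity IC50 run under the same conditions.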

HEK293 [1] = assay: Cytotoxicity against HEK293 cells; type: cell-based; settings: Homo sapiens
Procedure, shortened: (§1)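 HEK293 reporter cells were tested under the NF-κB assay conditions: TNF-α activation at 2 ng/mL and 6 h exposure to compounds. Values are cytotoxic IC50 or % survival at 50 μM.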

[2] = Inhibition of TNF-alpha-induced NF-kappaB activity in HEK293 cells after 6 hrs by luciferase reporter gene assay; type: cell-based; settings: Homo sapiens, HEK293, 6 h
Procedure, shortened: (§2)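 Stable NF-κB luciferase reporter HEK293 cells were seeded at 20×10^3 cells/well in DMEM with 10% FBS, penicillin/streptomycin and 2 mM L-glutamine, grown 48 h, then given fresh medium and compounds. Cells were activated with human recombinant TNF-α at 2 ng/mL (0.14 nM) for 6 h, washed, lysed, and read by luciferase luminescence. Values are IC50 for inhibiting TNF-induced activity, or % inhibition at 50 μM.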

[3] = biological target: Nitric oxide synthase, inducible (Homo sapiens) (UniProt P35228); assay: Inhibition of iNOS (unknown origin)
Chain of Nitric oxide synthase, inducible (Homo sapiens) (P35228 whole entry): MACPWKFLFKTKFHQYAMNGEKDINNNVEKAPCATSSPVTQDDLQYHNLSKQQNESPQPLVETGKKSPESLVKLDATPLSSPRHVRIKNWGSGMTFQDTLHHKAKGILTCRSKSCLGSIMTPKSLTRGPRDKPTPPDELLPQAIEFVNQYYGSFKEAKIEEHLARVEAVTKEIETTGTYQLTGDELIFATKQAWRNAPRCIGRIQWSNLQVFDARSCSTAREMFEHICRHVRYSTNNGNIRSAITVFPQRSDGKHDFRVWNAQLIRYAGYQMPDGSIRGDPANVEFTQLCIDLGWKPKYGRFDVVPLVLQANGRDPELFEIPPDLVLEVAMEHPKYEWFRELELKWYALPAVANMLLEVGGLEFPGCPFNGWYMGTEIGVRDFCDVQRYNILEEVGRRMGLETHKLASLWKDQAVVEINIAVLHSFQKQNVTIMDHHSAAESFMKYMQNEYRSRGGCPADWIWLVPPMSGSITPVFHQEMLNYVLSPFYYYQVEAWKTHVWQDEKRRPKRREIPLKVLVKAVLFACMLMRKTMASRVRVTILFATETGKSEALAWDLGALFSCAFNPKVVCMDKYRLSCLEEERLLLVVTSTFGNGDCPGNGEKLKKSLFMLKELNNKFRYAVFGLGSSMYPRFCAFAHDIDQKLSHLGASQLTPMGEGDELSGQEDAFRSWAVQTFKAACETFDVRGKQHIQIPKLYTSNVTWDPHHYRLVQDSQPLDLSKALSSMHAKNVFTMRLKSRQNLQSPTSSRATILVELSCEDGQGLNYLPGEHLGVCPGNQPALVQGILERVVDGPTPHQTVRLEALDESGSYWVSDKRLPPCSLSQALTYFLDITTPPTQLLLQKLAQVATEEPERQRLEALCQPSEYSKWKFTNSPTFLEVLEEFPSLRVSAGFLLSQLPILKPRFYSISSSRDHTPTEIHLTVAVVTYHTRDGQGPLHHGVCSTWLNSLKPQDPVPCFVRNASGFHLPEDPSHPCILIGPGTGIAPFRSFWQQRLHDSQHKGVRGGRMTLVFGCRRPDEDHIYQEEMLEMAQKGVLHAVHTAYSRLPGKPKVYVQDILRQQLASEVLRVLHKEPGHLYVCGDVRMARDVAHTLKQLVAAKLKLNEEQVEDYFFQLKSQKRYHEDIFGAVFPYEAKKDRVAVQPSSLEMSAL

[4] = test system: Radical scavenging activity; assay: Antioxidant activity assessed as DPPH radical scavenging activity; type: functional
Streptomyces = assay: Antimicrobial activity against Streptomyces 85E at 80 ug/disk after 30 hrs by hyphae formation inhibition assay; type: functional, organism-based
HEK293 [5] = assay: Inhibition of TNF-alpha-induced NF-kappaB activity in HEK293 cells at 50 uM after 6 hrs by luciferase reporter gene assay; type: cell-based; settings: Homo sapiens; procedure, shortened: as §2
HEK293 [6] = assay: Inhibition of TNF-alpha-induced NF-kappaB activity in HEK293 cells assessed as cell survival at 50 uM after 6 hrs by luciferase reporter gene assay; type: cell-based; settings: Homo sapiens; procedure, shortened: as §1
MCF7 = assay: Cytotoxicity against human MCF7 cells; type: functional, cell-based

| Structure (SMILES) | selectivity ratio (NF-kappaB) | IC50 (HEK293 [1]) [nM] | IC50 [2] [nM] | inhibition [3] | Activity [4] | Activity (Streptomyces) | inhibition (HEK293 [5]) [%] | cell survival (HEK293 [6]) [%] | Activity (MCF7) |
| --- | --- | --- | --- | --- | --- | --- | --- | --- | --- |
| Cc1ccc(S(=O)(=O)N[C@@H](Cc2ccccc2)C(=O)CCl)cc1 [TPCK] | 2 | 11100 | 3800 | – | – | – | – | – | – |
| COC(=O)[C@H]1O[C@@H]2C[C@H]3O[C@@H](n4cnc5c(N)ncnc54)[C@H](OC)[C@H]3O[C@@]2(O)[C@@H](O)[C@@H]1O | – | > 50000 | 2900 | inactive | inactive | inactive | 94.2 | 95.6 | inactive |
| Cc1ccc(S(=O)(=O)/C=C/C#N)cc1 | 2 | 3800 | 2000 | – | – | – | – | – | – |
| COC(=O)[C@@H]1CC(O)(O)[C@]2(O)O[C@@H]3[C@@H](OC)[C@H](n4cnc5c(N)ncnc54)O[C@@H]3C[C@H]2O1 | – | 13700 | 2400 | inactive | inactive | inactive | 96.2 | 45.1 | inactive |
| C/C=C(\C)C(=O)O[C@H]1[C@H](O)[C@@H](C(=O)OC)O[C@@H]2C[C@H]3O[C@@H](n4cnc5c(N)ncnc54)[C@H](O)[C@H]3O[C@]21O | – | 2200 | 4900 | inactive | inactive | inactive | 92.4 | 42.3 | inactive |
| C/C=C(\C)C(=O)O[C@H]1[C@H](O)[C@@H](C(=O)OC)O[C@@H]2C[C@H]3O[C@@H](n4cnc5c(N)ncnc54)[C@H](OC)[C@H]3O[C@]21O | – | 2300 | 500 | inactive | inactive | inactive | 83.4 | 59.8 | inactive |
| COC(=O)[C@H]1O[C@@H]2C[C@H]3O[C@@H](n4cnc5c(N)ncnc54)[C@H](OC)[C@H]3O[C@@]2(O)[C@H](O)[C@@H]1O | – | 43700 | 3200 | inactive | inactive | inactive | 92.2 | 53 | inactive |
| C/C=C(\CO)C(=O)O[C@H]1[C@H](O)[C@@H](C(=O)OC)O[C@@H]2C[C@H]3O[C@@H](n4cnc5c(N)ncnc54)[C@H](OC)[C@H]3O[C@]21O | – | 2700 | 1800 | inactive | inactive | inactive | 80.9 | 45.8 | inactive |
